Drawing on ChEMBL document CHEMBL2146413, “Mammalian multidrug resistance lipopentasaccharide inhibitors from Ipomoea alba seeds” (J Nat Prod, 2012), this text covers fold change (FC) and IC50 for 5 molecules.

≈ marks a conversion by molar mass, not a printed value.

Assay [1] relates to MDR. Kind of assay: Inhibition of MDR in vinblastine-resistant human MCF7 cells assessed as decrease in vinblastine IC50 at 5 ug/mL after 72 hrs by SRB assay. Type of assay: cell-based. An outline of the steps: (§1)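 Vinblastine (0.00064−10 μg/mL) was given with or without glycolipid at 25 or 5 μg/mL for 72 h at 37 °C, 5% CO2, then read by SRB assay. Vinblastine IC50 came from a semilog plot. Reversal fold = IC50 of vinblastine alone / IC50 with glycolipid. Reserpine 5 μg/mL served as positive control. Values are mean ± SD of three independent experiments.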

The subject of assay [2] is MDR. Kind of assay: Inhibition of MDR in vinblastine-sensitive human MCF7 cells assessed as decrease in vinblastine IC50 at 5 ug/mL after 72 hrs by SRB assay. Type of assay: cell-based. An outline of the steps:
as §1

Assay [3] relates to MDR. Kind of assay: Inhibition of MDR in drug-sensitive human MCF7 cells assessed as decrease in vinblastine IC50 at 5 ug/mL after 72 hrs by SRB assay. It counts as cell-based. An outline of the steps: as §1
Background: In SRB staining, fixed cells bind dye roughly in proportion to their protein.

The subject of assay [4] is MCF7. The assay can be described thus: Cytotoxicity against vinblastine-sensitive human MCF7 cells after 72 hrs by SRB assay. Type of assay: functional, cell-based. The settings on record: MCF7, 72 h. An outline of the steps:
(§2)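 Log-phase cells in RPMI 1640 + 10% FBS, 37 °C, 5% CO2, exposed in triplicate to 0.2−25 μg/mL test sample for 72 h. Growth read by sulforhodamine B. IC50 = concentration giving 50% inhibition of control growth, taken from a semilog plot of concentration against % growth inhibition. Vinblastine served as positive control. Resistant line MCF-7/Vin was kept with or without 0.192 μg/mL vinblastine.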

The subject of assay [5] is MDR. The assay can be described thus: Inhibition of MDR in vinblastine-resistant human MCF7 cells assessed as decrease in vinblastine IC50 at 25 ug/mL after 72 hrs by SRB assay. It counts as cell-based. An outline of the steps: as §1
The test system of assay [6] is MCF7. The assay can be described thus: Cytotoxicity against drug-sensitive human MCF7 cells after 72 hrs by SRB assay. Type of assay: functional, cell-based. The settings on record: MCF7, 72 h. The essentials:
as §2

The test system of assay [7] is MCF7. Kind of assay: Cytotoxicity against vinblastine-reasistant human MCF7 cells after 72 hrs by SRB assay. It counts as functional, cell-based. The settings on record: MCF7, 72 h. The essentials:
as §2

The subject of assay [8] is MDR. The assay can be described thus: Inhibition of MDR in vinblastine-sensitive human MCF7 cells assessed as decrease in vinblastine IC50 at 25 ug/mL after 72 hrs by SRB assay. Type of assay: cell-based. An outline of the steps:
as §1

In assay [9] the test system is MDR. The assay can be described thus: Inhibition of MDR in drug-sensitive human MCF7 cells assessed as decrease in vinblastine IC50 at 25 ug/mL after 72 hrs by SRB assay. It counts as cell-based. The essentials:
as §1

Regarding `COC(=O)[C@H]1[C@H]2C[C@@H]3c4[nH]c5cc(OC)ccc5c4CCN3C[C@H]2C[C@@H](OC(=O)c2cc(OC)c(OC)c(OC)c2)[C@@H]1OC`, the fold change (FC) with MDR [1] was 4.4; with MDR [2] it was 29.2; in the assay on MDR [3] it was 15.7.

As to `C/C=C(\C)C(=O)O[C@H]1[C@H](O[C@H]2[C@@H]3O[C@H]4[C@H](O[C@@H](CCCCC)CCCCCCCCCC(=O)O[C@H]2[C@H](O)[C@@H](CO[C@@H]2O[C@H](C)[C@@H](O)[C@H](OC(=O)/C(C)=C/C)[C@H]2O[C@@H]2O[C@@H](C)[C@H](O)[C@@H](O)[C@H]2O)O3)O[C@H](C)[C@@H](O)[C@@H]4O)O[C@@H](C)[C@H](O)[C@H]1O` [ALBINOSIDE III], the IC50 with MCF7 [4], with MCF7 [6] and with MCF7 [7] was more than 20 mg/L in each case. Moreover, the results for the fold change (FC) in the assay on MDR [5], with MDR [8] and in the assay on MDR [9] were more than 2140, more than 1690 and more than 73.4, respectively.

With `C/C=C(\C)C(=O)O[C@H]1[C@@H]2O[C@H]3[C@H](O[C@@H](CCC)CCCCCCCCCC(=O)O[C@@H]4[C@@H](O)[C@H](C)O[C@@H](O[C@@H]5[C@@H](O[C@@H]6O[C@@H](C)[C@H](O)[C@@H](O)[C@H]6O)[C@H](O[C@H]([C@H]1O)[C@H](C)O2)O[C@H](C)[C@H]5OC(=O)/C(C)=C/C)[C@@H]4O)O[C@H](C)[C@@H](O)[C@@H]3O` [ALBINOSIDE II], the IC50 in the assay with MCF7 [4], with MCF7 [6] and in the assay on MCF7 [7] was more than 20 mg/L throughout. In addition, the fold change (FC) with MDR [5] worked out at 2.6; in the assay on MDR [8], 1.3; with MDR [9] it was 1.9.

`CCC[C@H]1CCCCCCCCCC(=O)O[C@H]2[C@H](O[C@H]3[C@H](OC[C@H]4O[C@@H](O[C@H]5[C@H](O1)O[C@H](C)[C@@H](O)[C@@H]5O)[C@H](O[C@@H]1O[C@@H](C)[C@H](OC(C)=O)[C@@H](O)[C@H]1O)[C@@H](O)[C@@H]4O)O[C@H](C)[C@@H](O)[C@@H]3O)O[C@@H](C)[C@H](OC(=O)[C@H](C)[C@@H](C)O)[C@H]2O` [ALBINOSIDE I]: the IC50 with MCF7 [4], in the assay with MCF7 [6] and in the assay with MCF7 [7] was more than 20 mg/L in each case. Besides, the fold change (FC) with MDR [5] stood at 3.1; in the assay with MDR [8] it was 4.2; in the assay with MDR [9] it was 2.1.

Turning to `CC[C@]1(O)C[C@@H]2CN(CCc3c([nH]c4ccccc34)[C@@](C(=O)OC)(c3cc4c(cc3OC)N(C)[C@H]3[C@@](O)(C(=O)OC)[C@H](OC(C)=O)[C@]5(CC)C=CCN6CC[C@]43[C@@H]65)C2)C1` [VINBLASTINE], the figures for the IC50 in the assay with MCF7 [6] and with MCF7 [7] were 0.047 mg/L (≈ 0.058 µM) and 1.37 mg/L (≈ 1.69 µM), respectively.
